# Calls of active or inactive are those of the source. The rule behind the calls is not given here.
# Biological target: T1, G-protein coupled receptor 35 (Homo sapiens, UniProt Q9HC97)
# Assay: Agonist activity at GPR35 in human HT-29 cells after 1 hr by dynamic mass redistribution assay relative to zaprinast
# Assay type: functional, cell-based
# Design: concentration or dose not given beside the values
# Conditions: not given
# Summary of the method: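 HT-29 monolayer grown overnight on resonant waveguide grating biosensor plates. Cells washed twice, held in HBSS (20 mM Hepes, pH 7.1) for 1 h at 26 °C, then a 2 min baseline taken before compound addition. Response recorded as resonant wavelength shift (pm) over 1 h. […] Compounds diluted from 10 mM DMSO stocks.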
# T1 sequence (Q9HC97 whole entry): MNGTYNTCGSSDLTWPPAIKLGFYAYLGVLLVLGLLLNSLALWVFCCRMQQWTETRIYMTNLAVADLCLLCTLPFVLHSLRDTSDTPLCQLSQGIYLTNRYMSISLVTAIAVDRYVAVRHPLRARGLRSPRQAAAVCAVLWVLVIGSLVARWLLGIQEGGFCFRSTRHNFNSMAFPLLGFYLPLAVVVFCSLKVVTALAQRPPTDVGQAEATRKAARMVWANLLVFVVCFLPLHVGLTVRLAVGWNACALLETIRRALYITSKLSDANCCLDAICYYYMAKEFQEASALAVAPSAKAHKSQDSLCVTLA
row,Structure (SMILES),Activity [%]
1,CC1=C(C#N)C(=C(C#N)C#N)OC1(c1ccccc1)C(F)(F)F (configuration not stated),99
2,CCCCCCCCCCCc1c(C(=O)O)sc2c(Br)csc12,87
3,CCCCCCCCCCCCCc1c(C(=O)O)sc2c(Br)csc12,77
4,CCCCCCc1csc2cc(C(=O)O)sc12,103
5,CCCCCCCCc1c(C(=O)O)sc2c(Br)csc12,103
6,Cc1csc2c1sc1cc(C(=O)O)sc12,118
7,CC1=C(C#N)C(=C(C#N)C#N)OC12c1ccccc1-c1ccccc12,90
8,CCCCCCc1c(C(=O)O)sc2ccsc12,99
9,CC1=C(C#N)C(=C(C#N)C#N)OC1(C)c1ccc(Cl)c(Cl)c1Cl (configuration not stated),90
10,Cc1c(C(=O)O)sc2c(Br)csc12,105
11,CC1=C(C#N)C(=C(C#N)C#N)OC1(C)C,87
12,CC1=C(C#N)C(=C(C#N)C#N)OC12CCCCC2,106
13,CC1=C(C#N)C(=C(C#N)C#N)OC1(C)c1ccc(Cl)c(Cl)c1 (configuration not stated),97

# Biological target: T1, G-protein coupled receptor 35
# Assay: Agonist activity at GPR35 in human HT-29 cells assessed as desensitization of 1 uM zaprinast-induced DMR after 1 hr by dynamic mass redistribution assay
# Assay type: functional, cell-based
# Conditions: not given
row,Structure (SMILES),IC50 [µM]
1,CC1=C(C#N)C(=C(C#N)C#N)OC1(c1ccccc1)C(F)(F)F (configuration not stated),1.94
2,CC1=C(C#N)C(=C(C#N)C#N)OC1(C)c1c(F)c(F)c(F)c(F)c1F (configuration not stated),4.48
3,CCCCCCCCCCCc1c(C(=O)O)sc2c(Br)csc12,0.57
4,CCCCCCCCCCCCCc1c(C(=O)O)sc2c(Br)csc12,1.87
5,CCCCCCc1csc2cc(C(=O)O)sc12,4.69
6,CCCCCCCCc1c(C(=O)O)sc2c(Br)csc12,1.05
7,Cc1csc2c1sc1cc(C(=O)O)sc12,6.07
8,CC1=C(C#N)C(=C(C#N)C#N)OC12c1ccccc1-c1ccccc12,21.6
9,CCCCCCc1c(C(=O)O)sc2ccsc12,1.49
10,CC1=C(C#N)C(=C(C#N)C#N)OC1(C)c1ccc(Cl)c(Cl)c1Cl (configuration not stated),10.3
11,Cc1c(C(=O)O)sc2c(Br)csc12,0.11
12,CC1=C(C#N)C(=C(C#N)C#N)OC1(C)C,12.1
13,O=C(O)c1cc2sccc2s1,57
14,CC1=C(C#N)C(=C(C#N)C#N)OC1(C)c1ccc(F)cc1F (configuration not stated),48.9
15,CC1=C(C#N)C(=C(C#N)C#N)OC12CCCCC2,16.4
16,CC1=C(C#N)C(=C(C#N)C#N)OC1(C)c1ccc(Cl)c(Cl)c1 (configuration not stated),0.06
17,CCCCCCCCCCCCCCCc1c(C(=O)O)sc2c(Br)csc12,5.92
18,CCCCc1ccc(C2(C)OC(=C(C#N)C#N)C(C#N)=C2C)cc1 (configuration not stated),6.4

# Biological target: T1, G-protein coupled receptor 35
# Assay: Agonist activity at GPR35 in human HT-29 cells assessed as receptor internalization at 1 uM after 1 hr by fluorescence imaging
# Assay type: functional, cell-based
# Conditions: not given
# Summary of the method: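 HT-29 seeded in chamber slides at 10000 cells/well and grown 24 h at 37 °C. Cells exposed to compound or DMSO for 1 h at 37 °C, fixed in 4% formaldehyde, then blocked and permeabilized. Stained with anti-GPR35 (intracellular domain, 1:500, 24 h), then a fluorescent secondary antibody (1:500, 1 h, room temperature). GPR35 location assessed by confocal imaging.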
row,Structure (SMILES),Activity
1,Cc1c(C(=O)O)sc2c(Br)csc12,Active

# Tested on: HT-29
# Assay: Induction of dynamic mass redistribution in human HT-29 cells transfected with receptor-targeting iRNA-based shRNA for GPR35 knock out at 10 uM
# Assay type: functional, cell-based
# Conditions: not given
# Summary of the method: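 HT-29 seeded on biosensor plates at 5000 cells/well, 24 h at 37 °C. Transiently transfected with GFP-tagged shRNA plasmids against human GPR35, or control plasmid, at 0.05 μg DNA per well. Medium changed on day 3. About 48 h post-transfection, DMR agonist assay run with compounds at 10 μM, four replicates.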
row,Structure (SMILES),Activity
1,Cc1csc2c1sc1cc(C(=O)O)sc12,inactive
2,Cc1c(C(=O)O)sc2c(Br)csc12,inactive
3,CC1=C(C#N)C(=C(C#N)C#N)OC1(C)C,inactive
4,CCCOc1ccccc1-c1nc2[nH]nnc2c(=O)[nH]1,inactive
5,CC1=C(C#N)C(=C(C#N)C#N)OC1(C)c1ccc(Cl)c(Cl)c1 (configuration not stated),inactive

# Biological target: T1, G-protein coupled receptor 35
# Assay: Agonist activity at GPR35 in human U20S cells expressing beta-lactamase and GPR35-GA14-VP16 transcription factor fusion protein assessed as transcriptional activation after 5 hrs by tango beta-arrestin translocation reporter assay
# Assay type: functional, cell-based, U2OS
# Conditions: read-out: EC50
# Summary of the method: (§1)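 Tango GPR35-bla U2OS cells, which express GPR35–TEV site–Gal4-VP16 and β-arrestin/TEV protease, seeded at 10000 cells/well and cultured overnight. Ligand stimulation for 5 h at 37 °C/5% CO2, then 2 h with LiveBLAzer FRET B/G substrate.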
row,Structure (SMILES),EC50 [µM]
1,CC1=C(C#N)C(=C(C#N)C#N)OC1(c1ccccc1)C(F)(F)F (configuration not stated),> 50
2,CCCCCCCCCCCc1c(C(=O)O)sc2c(Br)csc12,22.7
3,CCCCCCc1csc2cc(C(=O)O)sc12,> 50
4,CCCCCCCCc1c(C(=O)O)sc2c(Br)csc12,> 50
5,Cc1csc2c1sc1cc(C(=O)O)sc12,> 50
6,CCCCCCc1c(C(=O)O)sc2ccsc12,> 50
7,Cc1c(C(=O)O)sc2c(Br)csc12,15
8,CC1=C(C#N)C(=C(C#N)C#N)OC1(C)C,> 50
9,CC1=C(C#N)C(=C(C#N)C#N)OC12CCCCC2,> 50
10,CC1=C(C#N)C(=C(C#N)C#N)OC1(C)c1ccc(Cl)c(Cl)c1 (configuration not stated),10.2

# Same assay, conditions: u2os
row,Structure (SMILES),EC50
1,CC1=C(C#N)C(=C(C#N)C#N)OC1(C)c1c(F)c(F)c(F)c(F)c1F (configuration not stated),Not Active
2,CCCCCCCCCCCCCc1c(C(=O)O)sc2c(Br)csc12,Not Active
3,CCOC(=O)c1sc2c(Br)csc2c1C,Not Active
4,O=C(O)c1cc2sccc2s1,Not Active
5,CC1=C(C#N)C(=C(C#N)C#N)OC1(C)c1ccc(F)cc1F (configuration not stated),Not Active
6,CCCCCCCCCCCCCCCc1c(C(=O)O)sc2c(Br)csc12,Not Active
7,CCCCc1ccc(C2(C)OC(=C(C#N)C#N)C(C#N)=C2C)cc1 (configuration not stated),Not Active

# Biological target: T1, G-protein coupled receptor 35
# Assay: Agonist activity at GPR35 in human U20S cells expressing beta-lactamase and GPR35-GA14-VP16 transcription factor fusion protein assessed as transcriptional activation after 5 hrs by tango beta-arrestin translocation reporter assay relative to zaprinast
# Assay type: functional, cell-based
# Conditions: U2OS
# Summary of the method: as §1, with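 “substrate. Coumarin:fluorescein ratio read as reporter response, doses up to 128 μM, n = 4.” for “substrate.”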
row,Structure (SMILES),Activity
1,CC1=C(C#N)C(=C(C#N)C#N)OC1(c1ccccc1)C(F)(F)F (configuration not stated),14%
2,CCCCCCCCCCCc1c(C(=O)O)sc2c(Br)csc12,55%
3,CCCCCCCCCCCCCc1c(C(=O)O)sc2c(Br)csc12,inactive
4,CCCCCCc1csc2cc(C(=O)O)sc12,9%
5,CCCCCCCCc1c(C(=O)O)sc2c(Br)csc12,8%
6,Cc1csc2c1sc1cc(C(=O)O)sc12,19%
7,CCCCCCc1c(C(=O)O)sc2ccsc12,20%
8,Cc1c(C(=O)O)sc2c(Br)csc12,104%
9,CC1=C(C#N)C(=C(C#N)C#N)OC1(C)C,Active
10,CC1=C(C#N)C(=C(C#N)C#N)OC12CCCCC2,Active
11,CC1=C(C#N)C(=C(C#N)C#N)OC1(C)c1ccc(Cl)c(Cl)c1 (configuration not stated),29%

# Biological target: T1, G-protein coupled receptor 35
# Assay: Agonist activity at GPR35 in human U20S cells expressing beta-lactamase and GPR35-GA14-VP16 transcription factor fusion protein assessed as transcriptional activation up to 128 uM after 5 hrs by tango beta-arrestin translocation reporter assay
# Assay type: functional, cell-based
# Conditions: U2OS
# Summary of the method: as §1, with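 “substrate. Coumarin:fluorescein ratio read as reporter response, doses up to 128 μM, n = 4.” for “substrate.”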
row,Structure (SMILES),Activity
1,CCCCCCCCCCCCCc1c(C(=O)O)sc2c(Br)csc12,inactive
2,CC1=C(C#N)C(=C(C#N)C#N)OC12c1ccccc1-c1ccccc12,inactive
3,CC1=C(C#N)C(=C(C#N)C#N)OC1(C)c1ccc(Cl)c(Cl)c1Cl (configuration not stated),inactive

# Biological target: T1, G-protein coupled receptor 35
# Assay: Agonist activity at GPR35 in human HT-29 cells after 1 hr by dynamic mass redistribution assay
# Assay type: functional, cell-based
# Conditions: not given
# Summary of the method: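 HT-29 monolayer grown overnight on resonant waveguide grating biosensor plates. Cells washed twice, held in HBSS (20 mM Hepes, pH 7.1) for 1 h at 26 °C, then a 2 min baseline taken before compound addition. Response recorded as resonant wavelength shift (pm) over 1 h. Compounds diluted from 10 mM DMSO stocks.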
row,Structure (SMILES),EC50 [µM]
1,CC1=C(C#N)C(=C(C#N)C#N)OC1(c1ccccc1)C(F)(F)F (configuration not stated),3.5
2,CC1=C(C#N)C(=C(C#N)C#N)OC1(C)c1c(F)c(F)c(F)c(F)c1F (configuration not stated),3.35
3,CCCCCCCCCCCc1c(C(=O)O)sc2c(Br)csc12,1.89
4,CCCCCCCCCCCCCc1c(C(=O)O)sc2c(Br)csc12,2.31
5,CCCCCCc1csc2cc(C(=O)O)sc12,9.4
6,CCCCCCCCc1c(C(=O)O)sc2c(Br)csc12,1.46
7,Cc1csc2c1sc1cc(C(=O)O)sc12,6
8,CC1=C(C#N)C(=C(C#N)C#N)OC12c1ccccc1-c1ccccc12,6.6
9,CCCCCCc1c(C(=O)O)sc2ccsc12,3.44
10,CC1=C(C#N)C(=C(C#N)C#N)OC1(C)c1ccc(Cl)c(Cl)c1Cl (configuration not stated),11.1
11,Cc1c(C(=O)O)sc2c(Br)csc12,0.064
12,CC1=C(C#N)C(=C(C#N)C#N)OC1(C)C,17.1
13,O=C(O)c1cc2sccc2s1,42.4
14,CC1=C(C#N)C(=C(C#N)C#N)OC1(C)c1ccc(F)cc1F (configuration not stated),53.9
15,CC1=C(C#N)C(=C(C#N)C#N)OC12CCCCC2,45.9
16,CC1=C(C#N)C(=C(C#N)C#N)OC1(C)c1ccc(Cl)c(Cl)c1 (configuration not stated),0.032
17,CCCCCCCCCCCCCCCc1c(C(=O)O)sc2c(Br)csc12,4.56
18,CCCCc1ccc(C2(C)OC(=C(C#N)C#N)C(C#N)=C2C)cc1 (configuration not stated),15.3

# Biological target: T1, G-protein coupled receptor 35
# Assay: Agonist activity at GPR35 in human HT-29 cells after 1 hr by dynamic mass redistribution assay in presence of GPR35 antagonist SPB05142
# Assay type: functional, cell-based
# Conditions: not given
row,Structure (SMILES),Activity
1,CC1=C(C#N)C(=C(C#N)C#N)OC1(c1ccccc1)C(F)(F)F (configuration not stated),inactive
2,CCCCCCCCCCCc1c(C(=O)O)sc2c(Br)csc12,inactive
3,CCCCCCCCCCCCCc1c(C(=O)O)sc2c(Br)csc12,inactive
4,CCCCCCc1csc2cc(C(=O)O)sc12,inactive
5,CCCCCCCCc1c(C(=O)O)sc2c(Br)csc12,inactive
6,Cc1csc2c1sc1cc(C(=O)O)sc12,Active
7,CC1=C(C#N)C(=C(C#N)C#N)OC12c1ccccc1-c1ccccc12,inactive
8,CCCCCCc1c(C(=O)O)sc2ccsc12,Active
9,CC1=C(C#N)C(=C(C#N)C#N)OC1(C)c1ccc(Cl)c(Cl)c1Cl (configuration not stated),Active
10,Cc1c(C(=O)O)sc2c(Br)csc12,inactive
11,CC1=C(C#N)C(=C(C#N)C#N)OC1(C)C,inactive
12,CC1=C(C#N)C(=C(C#N)C#N)OC12CCCCC2,Active
13,CC1=C(C#N)C(=C(C#N)C#N)OC1(C)c1ccc(Cl)c(Cl)c1 (configuration not stated),inactive

# Biological target: T1, G-protein coupled receptor 35
# Assay: Agonist activity at GPR35 in human HT-29 cells after 1 hr by dynamic mass redistribution assay in presence of 64 uM GPR35 antagonist SPB05142
# Assay type: functional, cell-based
# Conditions: not given
row,Structure (SMILES),Activity
1,CC1=C(C#N)C(=C(C#N)C#N)OC1(c1ccccc1)C(F)(F)F (configuration not stated),inactive
2,CCCCCCCCCCCc1c(C(=O)O)sc2c(Br)csc12,inactive
3,CCCCCCCCCCCCCc1c(C(=O)O)sc2c(Br)csc12,inactive
4,CCCCCCc1csc2cc(C(=O)O)sc12,inactive
5,CCCCCCCCc1c(C(=O)O)sc2c(Br)csc12,inactive
6,Cc1csc2c1sc1cc(C(=O)O)sc12,Active
7,CC1=C(C#N)C(=C(C#N)C#N)OC12c1ccccc1-c1ccccc12,inactive
8,CCCCCCc1c(C(=O)O)sc2ccsc12,Active
9,CC1=C(C#N)C(=C(C#N)C#N)OC1(C)c1ccc(Cl)c(Cl)c1Cl (configuration not stated),Active
10,Cc1c(C(=O)O)sc2c(Br)csc12,inactive
11,CC1=C(C#N)C(=C(C#N)C#N)OC1(C)C,inactive
12,CC1=C(C#N)C(=C(C#N)C#N)OC12CCCCC2,Active
13,CC1=C(C#N)C(=C(C#N)C#N)OC1(C)c1ccc(Cl)c(Cl)c1 (configuration not stated),inactive

# Source: ChEMBL document CHEMBL1914282 (J Med Chem, 2011)
